Reference: ChEMBL document CHEMBL3351723, “New derivatives of lupane triterpenoids disturb breast cancer mitochondria and induce cell death” (Bioorg Med Chem, 2014)
The source made the active and inactive calls. The rule behind the calls is not given here.

Legend:
[1] = Cytotoxicity against human Hs578T cells assessed as decrease in live cells at 1 ug/ml for 24 to 48 hrs by flow cytometry; type: functional; conditions: Hs-578T
How it was run: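 Hs578T seeded at 2.5×10^4 cells/ml, exposed to 1 μg/ml or DMSO for 24 and 48 h. Cells trypsinized and resuspended in HEPES-buffered saline with 15 mM glucose. Stained 15 min at 37°C with 1 μM ethidium homodimer and 0.1 μM calcein-AM. Green (calcein) and red (ethidium homodimer) signals read by flow cytometry. Mean ± SEM, 6 experiments.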

[2] = test system: Liver microsome; experiment: Induction of mitochondrial function disruption in Wistar Han rat liver mitochondria energized with succinate assessed as State-3 level per mg of protein measured at 0.333 ug/mg of protein (reference value: 130.8 +/- 24.1 nmol/mg protein/min); type: functional
[3] = Cell cycle arrest against human Hs578T cells assessed as decrease in cells at S phase at 0.5 ug/ml after 24 to 48 hrs by propidium iodide staining based flow cytometry; type: functional; conditions: Hs-578T
How it was run: (§1)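 Log-phase Hs578T cells exposed 24 and 48 h to 0.5 μg/ml. Adherent plus floating cells fixed in cold 70% ethanol, kept overnight at -20°C, washed into PBS-T (132 mM NaCl, 4 mM KCl, 1.2 mM NaH2PO4, 0.1% Tween). Treated with 20 μg/ml RNase for 45 min at 37°C, then propidium iodide for 30 min at 37°C. Phase percentages read by flow cytometry. Mean ± SEM, 5 experiments.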

[4] = test system: Liver microsome; experiment: Induction of mitochondrial function disruption in Wistar Han rat liver mitochondria energized with succinate assessed as State-4 level per mg of protein measured at 0.667 ug/mg of protein (reference value: 33.5 +/- 7.5 nmol/mg protein/min); type: functional
[5] = test system: Liver microsome; experiment: Effect on mitochondrial transmembrane potential in Wistar Han rat liver mitochondria energized with succinate assessed as ADP depolarization at 1.333 ug/mg of protein (reference value: 23.9 +/- 3.3 mV); type: functional
[6] = test system: Hs-578T; experiment: Induction of apoptosis in human Hs578T cells assessed as increase in cyclophilin D protein at 1 ug/ml after 24 hrs by Western blot analysis; type: functional, cell-based
How it was run: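 About 1.0×10^6 attached and floating HS578T cells, treated 24 h at 1 μg/ml, were lysed in HEPES/sucrose buffer with DTT, PMSF and protease inhibitors. Extracts were stored at -80°C, then p53 and cyclophilin D were semi-quantified by Western blot. Six experiments, mean ± SEM.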

[7] = test system: Hs-578T; experiment: Effect on Bax protein level in human Hs578T cells at 1 ug/ml after 24 hrs by Western blot analysis; type: functional, cell-based
[8] = test system: Hs-578T; experiment: Induction of apoptosis in human Hs578T cells assessed as increase in caspase 3 like activity at 1 ug/ml after 24 hrs; type: functional, cell-based
[9] = Induction of apoptosis in human Hs578T cells assessed as distribution of mitochondrial polarization and morphology at 0.25 ug/ml after 6 hrs by confocal microscopy; type: functional, cell-based; conditions: Hs-578T
How it was run: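 Cells were seeded on glass coverslips and left to attach for 24 h. They were then exposed to vehicle or 0.25 μg/ml compound for 6 h. For the last 30 min they were loaded with 100 nM TMRM in saline buffer with 15 mM glucose, and the probe was kept present during imaging. Mitochondrial polarization and morphology were imaged by fluorescence microscopy, and the TMRM fluorescence standard deviation was quantified. Four independent preparations, mean ± SEM.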

[10] = test system: Hs-578T; experiment: Effect on Bcl2 protein level in human Hs578T cells at 1 ug/ml after 24 hrs by Western blot analysis; type: functional, cell-based
[11] = test system: Liver microsome; experiment: Induction of mitochondrial function disruption in Wistar Han rat liver mitochondria energized with succinate assessed as respiratory control ratio measured at 1.333 ug/mg of protein (reference value: 4.1 +/- 0.5 no_unit); type: functional
[12] = Cell cycle arrest against human Hs578T cells assessed as increase in cells at G0/G1 phase at 0.5 ug/ml after 24 to 48 hrs by propidium iodide staining based flow cytometry; type: functional; conditions: Hs-578T; how it was run: as §1
[13] = test system: Liver microsome; experiment: Induction of mitochondrial function disruption in Wistar Han rat liver mitochondria energized with succinate assessed as adenosine diphosphate/O ratio measured at 0.133 ug/mg of protein (reference value: 2.3 +/- 0.2 no_unit); type: functional
[14] = test system: Liver microsome; experiment: Induction of mitochondrial function disruption in Wistar Han rat liver mitochondria energized with succinate assessed as adenosine diphosphate/O ratio measured at 0.067 ug/mg of protein (reference value: 2.3 +/- 0.2 no_unit); type: functional
[15] = Induction of mitochondrial function disruption in Wistar Han rat liver mitochondria energized with succinate assessed as adenosine diphosphate/O ratio measured at 0.667 ug/mg of protein (reference value: 2.3 +/- 0.2 no_unit); type: functional
[16] = test system: Liver microsome; experiment: Reduction in ADP-induced mitochondrial transmembrane electropotential in Wistar Han rat liver mitochondria energized with succinate at >0.7 ug/mg of protein; type: functional
[17] = test system: MDA-MB-231; experiment: Cytotoxicity against human MDA-MB-231 cells at 0.125 to 2 ug/ml after 1 to 5 days by sulforhodamine B assay in presence of taxol; type: functional, cell-based
[18] = test system: MCF7; experiment: Cytotoxicity against human MCF7 cells at 0.125 to 2 ug/ml after 1 to 5 days by sulforhodamine B assay in presence of taxol; type: functional, cell-based
[19] = test system: Hs-578T; experiment: Cytotoxicity against human Hs578T cells at 0.125 to 2 ug/ml after 1 to 5 days by sulforhodamine B assay; type: functional, cell-based
How it was run: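 Sulforhodamine B growth assay in high-glucose DMEM with 10% FBS. Cancer cells seeded at 1×10^4 cells/ml; compound (0.125–2 μg/ml) added 24 h after seeding and left for 1, 3 or 5 days. Cells fixed, total mass stained. Expressed as % of untreated cells at the same time point. Mean ± SEM, five independent experiments.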

[20] = test system: Hs-578T; experiment: Cytotoxicity against human Hs578T cells at 0.125 to 2 ug/ml after 1 to 5 days by sulforhodamine B assay in presence of taxol; type: functional, cell-based
[21] = test system: BJ; experiment: Cytotoxicity against human BJ cells at 0.125 to 2 ug/ml after 1 to 5 days by sulforhodamine B assay; type: cell-based
How it was run: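 Non-tumor cells seeded at 2×10^4 cells/ml and treated 24 h after seeding, in high-glucose DMEM with pyruvate, 10% FBS and penicillin-streptomycin, 37°C, 5% CO2. Compound exposure 0.125–2 μg/ml for 1, 3 and 5 days, with vehicle controls. Cells fixed and stained with sulforhodamine B for total cell mass. Data given as % of untreated control at each time point; five independent experiments.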

[22] = test system: Liver microsome; experiment: Effect on mitochondrial transmembrane potential in Wistar Han rat liver mitochondria energized with succinate assessed as mitochondrial transmembrane electropotential at 1.333 ug/mg of protein (reference value: 204.2 +/- 5.6 mV); type: functional
How it was run: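 Isolated male Wistar rat liver mitochondria (1.5 mg protein) in 125 mM sucrose, 65 mM KCl, 5 mM KH2PO4, 2.5 mM MgCl2, 5 mM HEPES pH 7.4, 30°C, with 3 μM TPP+. Compound added for 1 min, then 10 mM succinate plus 3 μM rotenone. State 3 started with ADP (83.3 nmol/mg protein). ΔΨ read with a TPP+-selective electrode and calculated by the Kamo equation without binding correction.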

SMILES	inhibition at 1 µg/mL [1] [%]	Activity [2] [nmol/min]	inhibition [3]	Activity [4] [nmol/min]	Activity [6]	Activity [7]	Activity [8]	Activity [9]	Activity [10]	Ratio [11]	Activity [12]	Ratio [13]	Ratio [14]	Ratio [15]	inhibition [16]	inhibition [17]	inhibition [18]	inhibition [19]	inhibition [20]	Activity [21]	further results
C=C(C)[C@@H]1CC[C@]2(COC(=O)C(CC)[n+]3ccc(N(C)C)cc3)CC[C@]3(C)[C@H](CC[C@@H]4[C@@]5(C)CC[C@H](OC(=O)C(CC)[n+]6ccc(N(C)C)cc6)C(C)(C)[C@@H]5CC[C@]43C)[C@@H]12 (stereo partly drawn)	10	132	Active	23.2	Active	inactive	Active	Active	inactive	3.2	Active	1.6	1.6	1.6	–	–	–	–	–	–	Activity [5]: 21.8 mV
C=C(C)[C@@H]1CC[C@]2(COC(=O)C[N+](C)(C)C(C)C)CC[C@]3(C)[C@H](CC[C@@H]4[C@@]5(C)CC[C@H](OC(=O)C[N+](C)(C)C(C)C)C(C)(C)[C@@H]5CC[C@]43C)[C@@H]12.[Cl-].[Cl-]	10	121	Active	28.8	Active	inactive	Active	Active	inactive	4.2	Active	3.1	3	2.6	Active	Active	Active	Active	Active	–	–
C=C(C)[C@@H]1CC[C@]2(COC(=O)C[n+]3ccc(N(C)C)cc3)CC[C@]3(C)[C@H](CC[C@@H]4[C@@]5(C)CC[C@H](OC(=O)C[n+]6ccc(N(C)C)cc6)C(C)(C)[C@@H]5CC[C@]43C)[C@@H]12.[Cl-].[Cl-]	10	136	Active	34.5	Active	inactive	Active	Active	inactive	4	Active	2.4	2.4	2.2	Active	Active	Active	–	Active	Non-toxic	–
C=C(C)[C@@H]1CC[C@]2(COC(=O)CC[n+]3ccc(N(C)C)cc3)CC[C@]3(C)[C@H](CC[C@@H]4[C@@]5(C)CC[C@H](OC(=O)CC[n+]6ccc(N(C)C)cc6)C(C)(C)[C@@H]5CC[C@]43C)[C@@H]12.[Cl-].[Cl-]	–	121	Active	25.7	Active	inactive	Active	–	inactive	4.3	Active	1.7	1.8	1.6	–	–	–	Active	–	Toxic	Activity [22]: 199 mV
